According to paper PMC8525972 (mAbs, 2021):
Values belong to the substance of their own block, whether it stands above or below them.

Key:
murine IgG1 = details: ref [41]; cited from earlier work
[1] = target: adalimumab biosimilar IgG1 (Homo sapiens, UniProt P01857); test: Fluorescence intensity, adalimumab biosimilar in CHO cell culture fluid; type: binding
Summary of the method: (§1)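 CHO-S cells grown in CD CHO medium with 4 mM L-glutamine to 3.31 × 10^6 cells/mL at 96.1% viability. Fluid clarified by 8000×g for 30 min, then 0.2 µm filtration. Antibody spiked into this fluid and mixed 1:1 with 100 nM Fc-III probe in PBS; read immediately at Ex 485/Em 535 nm. Detection limit is signal above blank + 3 StdDev of blank.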

[2] = Fluorescence intensity of probe with hydroxypropyl-β-cyclodextrin; type: physicochemical; details: 50 nM probe; increasing HP-β-cyclodextrin
polyclonal human IgG [3] = test: Fluorescence intensity, human IgG in CHO cell culture fluid; type: binding
Summary of the method: as §1

human IgG [4] = test: Fluorescence polarization mix-and-read assay, human IgG titration; type: binding; details: 50 nM probe, human IgG 0 to 2.5 g/L
Summary of the method: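 Fluorescein-labelled probes (Fc-III peptide, protein G, peptide-H) at 50 nM mixed with human IgG at 0–2.5 g/L in PBS. Polarisation read immediately at Ex 485/Em 535 nm. mP is (I∥ − I⊥)/(I∥ + I⊥) × 1000. Curves fitted with a 4-parameter logistic.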

polyclonal human IgG [5] = test: Fluorescence polarization, human IgG in CHO cell culture fluid; type: binding; details: 100 nM probe in CHO-CCF
murine-IgG1 = test: Fluorescence intensity, murine IgG1 in CHO cell culture fluid; type: binding
Summary of the method: as §1

IgG [6] = details: cited from earlier work
human IgG [7] = test: Fluorescence intensity mix-and-read assay, human IgG titration; type: binding
Summary of the method: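 Human IgG (0–2.5 g/L) diluted in PBS and mixed 1:1 with fluorescein-Ahx-labelled Fc-III peptide probe in PBS; probe tested at 25–500 nM, and at 50 nM and 2000 nM for linear quantitation. Plate read immediately, intensity at Ex 485/Em 535 nm. Normalised intensity is the fold change over probe alone without IgG.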

human IgG [8] = details: ref [40],[41]; cited from earlier work
human-IgG = test: SpA competition with Fc-III probe/human IgG mixture, fluorescence intensity; type: binding; details: IgG 0.005 g/L (30 nM), Fc-III probe 50 nM, 120 min
Summary of the method: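 Unlabelled SpA serially diluted in PBS and added at 0.02 nM–1 µM final to human IgG (33 nM, 0.005 g/L) plus Fc-III probe (50 nM). PBS alone served as negative control. Incubated 120 min for equilibration, then fluorescence intensity read at Ex 485/Em 535 nm.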

IgG [9] = details: ref [16],[17]; cited from earlier work

Chain of adalimumab biosimilar IgG1 (P01857 1-330 isoform P01857-1, other chains not shown): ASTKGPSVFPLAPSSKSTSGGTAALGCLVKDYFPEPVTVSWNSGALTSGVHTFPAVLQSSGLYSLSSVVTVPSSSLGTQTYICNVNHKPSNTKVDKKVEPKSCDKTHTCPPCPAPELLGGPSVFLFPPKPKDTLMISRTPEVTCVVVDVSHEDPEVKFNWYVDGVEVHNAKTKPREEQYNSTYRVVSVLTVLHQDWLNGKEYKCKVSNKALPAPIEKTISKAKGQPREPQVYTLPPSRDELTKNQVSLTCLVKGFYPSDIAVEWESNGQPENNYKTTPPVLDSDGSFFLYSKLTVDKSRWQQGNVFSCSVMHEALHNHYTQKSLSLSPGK

Fluorescence intensity increase ([1]; 100 nM probe in CHO-CCF, 2.5 g/L adalimumab (IgG1 mAb)): ~ 1.8 fold
Adalimumab biosimilar detected down to ([1]; CHO cell culture fluid, fluorescence intensity): 100 ng/mL
Substance: Fluorescein-Ahx-DCAWHLGELVWCT-NH2 (disulfide) [Fc-III probe]
Binding to murine IgG1 (murine IgG1): binds relatively poorly
Fluorescence intensity increase on addition of HPβCD [2]: 2.1 fold
Fluorescence intensity increase (polyclonal human IgG [3]; 100 nM probe in CHO-CCF, 2.5 g/L human IgG): ~ 1.8 fold
Limit of detection compared with HPLC or ELISA (polyclonal human IgG [3]; IgG in CHO-CCF): comparable to those of HPLC or ELISA
Limit of detection by fluorescence intensity (polyclonal human IgG [3]; human IgG, 100 nM probe in CHO-CCF, signal > blank intensity + 3StdDev of blank): 0.00025 g/L
Polarization dynamic range, difference between bound and free probe (Δ mP) (human IgG [4]; 96-well plate, Ex 485 nm/Em 535 nm): 260 mP
Lowest IgG concentration required to produce half-maximal response (human IgG [4]; fluorescence polarization): 0.001 g/L
Polarization changes, human IgG versus adalimumab biosimilar (polyclonal human IgG [5]): nearly identical fluorescence polarization changes
Detection limit (murine-IgG1; murine IgG1, 100 nM probe in CHO-CCF): 0.1 g/L
Detection limit for murine IgG1 relative to human IgG (murine-IgG1; murine IgG1 versus human IgG): 1000 times
Binding affinity for IgG, Fc-III versus SpG (IgG [6]): comparable binding affinity for IgG
Fold increase in fluorescence intensity at lowest IgG concentration (human IgG [7]; 25 nM probe, 0.00025 g/L IgG): 1.16 fold
Linear quantitation range (IgG concentration) (human IgG [7]; 2000 nM Fc-III probe, listed as fluorescein labeled Fc-III): 0.025 to 0.1 g/L
Binding of human IgG (subtypes 1–4) to Fc-III relative to pure IgG1 (human IgG [8]): binds Fc-III less well than pure IgG1

Substance: SpA: unlabeled Staphylococcal protein A, competitor binding to the same location on Fc as Fc-III
Fluorescence intensity of Fc-III/IgG mixture with 500 nM SpA (human-IgG; 500 nM SpA): fell to that of free Fc-III probe
Effect of unlabeled SpA on emission intensity of IgG/Fc-III probe mixture (human-IgG; SpA 0.02 nM to 1 µM in PBS): markedly diminished

Substance: fluorescein-labeled protein A (SpA): fluorescein-labeled protein A, literature comparison
IgG binding-induced fluorescence enhancement of fluorescein-labeled protein A (IgG [9]): IgG binding-induced fluorescence enhancement
